Compound activity: PubChem BioAssay, Broad Institute
Most compounds without a hit are left out; they make up all but 2% or so of the library.
SR-BI DiI-HDL act – enhances SR-BI lipid uptake from DiI-HDL | activation, % at 12.5 µM | CHO ldlA[mSR-BI] cells, DiI-HDL uptake fluorescence, 3 h; 100 = double the neutral-control signal | actives 0.096% (n = 320,000);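 active = mean replicate activation of at least 60% and every replicate at or above 60%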
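Assay system: CHO ldlA[mSR-BI] cells, LDL receptor-null, SR-BI overexpressing; medium: Ham's F12 with 0.5% BSA, HEPES 25 mM, pH 7.4; also added: DiI-HDL 10 µg/mL; timing: 3 h uptake period with compound, 37 °C; signal: DiI fluorescence, bottom read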
SR-BI HDL uptake – blocks mouse SR-BI lipid uptake from DiI-HDL; ldlA[mSR-BI] CHO cells, DiI-HDL uptake fluorescence, 3 h; actives 0.96% (n = 320,000); inhibition, % at 12.5 µM; AID 488896; Q61009;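 active = mean replicate inhibition of at least 70% and a set share of replicates each scoring 70 or more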
CDK5 p35 inh – inhibitors of human CDK5/p35 kinase. Q00535+Q15078. Recombinant CDK5/p35, ADP-Glo luminescence, 60 min. inhibition, % at 10 µM. actives 0.01% (n = 330,000);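 active = highest replicate inhibition of at least 50% and at least 75% of replicates reaching 50%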
dFosB activator – activators of mouse delta FosB homodimer; actives 0.99% (n = 340,000); P13346; purified delta FosB, TAMRA-CDK5 oligo fluorescence polarization; percent of positive-control signal above neutral wells; activation, % at 25 µM;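 active = mean activation above about 17%, with every replicate also reaching it, limit read from the data, passing the limit was not always enough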
Target sequence (P13346 whole entry, looked up): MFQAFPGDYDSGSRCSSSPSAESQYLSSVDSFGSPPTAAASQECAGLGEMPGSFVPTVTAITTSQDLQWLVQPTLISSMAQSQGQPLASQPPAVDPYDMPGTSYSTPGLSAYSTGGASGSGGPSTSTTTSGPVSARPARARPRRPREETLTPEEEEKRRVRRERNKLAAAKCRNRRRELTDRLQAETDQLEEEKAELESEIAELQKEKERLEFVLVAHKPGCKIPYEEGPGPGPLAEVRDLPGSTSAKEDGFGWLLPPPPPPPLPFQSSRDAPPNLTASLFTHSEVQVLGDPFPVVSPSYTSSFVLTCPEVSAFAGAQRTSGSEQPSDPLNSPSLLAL
Numbers stand for hits; – = inactive; ? = inconclusive; · = not tested or not shown.

SMILES	SR-BI DiI-HDL act	SR-BI HDL uptake	CDK5 p35 inh	dFosB activator
Cc1c(C(c2cccc(Br)c2)c2c(C)n(C)n(-c3ccccc3)c2=O)c(=O)n(-c2ccccc2)n1C	–	–	–	–
C/C(=N/NC(=O)CNC(=O)c1ccccn1)c1ccc([N+](=O)[O-])cc1	–	80	–	–
O=C(CCS(=O)(=O)c1ccc(Br)cc1)NCc1ccc(F)cc1	–	–	–	–
CC(C)NC(=O)CN(C(=O)CCC(=O)Nc1nccs1)c1ccc(C(C)C)cc1	–	–	–	–
COc1ccc(OC)c(Nc2nc(-c3sc(NC(=O)C(C)(C)C)nc3C)cs2)c1	–	81.5	–	–
Cc1ccc(NC(=O)c2cc3c(s2)CCCC3)cc1S(=O)(=O)Nc1ccccc1Cl	–	–	–	–
CC1(C)CC[C@]2(C(=O)n3ccnc3)CC[C@]3(C)[C@H](C(=O)C=C4[C@@]5(C)C=C(C#N)C(=O)C(C)(C)[C@@H]5CC[C@]43C)[C@@H]2C1	–	–	–	–
O=C(COC(=O)c1ncc(Cl)c(Cl)c1Cl)NC1CCCCCC1	–	–	–	–
CC(=O)NCCCc1nc2ccccc2n1Cc1c(F)cccc1Cl	–	–	–	–
Cc1ccc(NC(=O)CSc2nnc(NC(=O)c3ccco3)s2)cc1	–	–	–	–
COc1cc(C(=O)O)c2c(c1C)OC(=O)c1c(C)cc(O)c(C=O)c1O2	–	–	–	–
CC1=C/C(=N\OS(=O)(=O)c2ccccc2)C(C)=CC1=O	–	79	–	–
CCN1CCN(c2cc(C)c3cc(NC(=O)c4ccc(Br)o4)ccc3n2)CC1	–	–	–	–
COc1ccc(OC)c(-c2cc(C(=O)Nc3sc4c(c3C#N)CCC(C)C4)c3ccccc3n2)c1 (stereo not drawn)	–	?	–	–
COc1ccccc1CCNC(=O)C1CCN(c2nnc(C)c3c(C)n(-c4ccc(C)cc4)nc23)CC1	–	80	–	–
O=C1C(C2=NC(c3ccccn3)C3C(=O)N(c4ccccc4)C(=O)C23)=C(O)c2ccccc21 (stereo not drawn)	·	·	–	26
COCCCN1C(=O)N(c2ccc(F)cc2)C(=O)C1CC(=O)Nc1ccc(OC)cc1 (stereo not drawn)	–	76	–	–
COc1cccc(NC(=O)N2CCN(c3cccc(C)c3C)CC2)c1	–	71	–	–
Clc1ccc(/C=C\c2nccc3c2[nH]c2ccccc23)cc1	–	–	–	27
CN1CCN(S(=O)(=O)c2ccccc2)C(c2ccccc2)C1 (stereo not drawn)	–	–	–	–
CCn1c(O)c(/C=C2\C=Nc3ccccc32)sc1=Nc1ccccc1	–	79.9	–	–
CCN1/C(=C\C(=S)Nc2ccccc2)Sc2ccccc21	–	80.5	–	–
COc1ccc(NC(=S)NC(NC(=O)/C=C/c2ccccc2)C(Cl)(Cl)Cl)cc1 (stereo not drawn)	–	–	–	–
COc1ccc2c(c1)cc(C(=O)N/N=C/c1c(O)c(C(=O)O)cc3ccccc13)n2C	–	86.2	–	–
Cc1ccc(C(=O)NC(=S)NNC(=O)c2ccccc2O)cc1	–	112	–	–
SMILES	SR-BI DiI-HDL act	SR-BI HDL uptake	CDK5 p35 inh	dFosB activator
Cc1ccc(C(=O)Nc2nc3ccc(S(C)(=O)=O)cc3s2)s1	–	–	–	–
Cc1ccc(NC(=S)N(CCCN2CCCC2)Cc2cccn2Cc2ccc(Cl)cc2)cc1Cl	–	–	–	69.5
COc1ccc(C(=O)NCCOC(C)C)cc1OC1CCN(C(C)=O)CC1	–	–	–	–
O=C(CN1CCOCC1)NCc1cc([N+](=O)[O-])ccc1O	–	–	–	–
Fc1ccc(-c2cc3nc(-c4ccccc4)cc(N4CCN(CCN5CCOCC5)CC4)n3n2)cc1	–	–	–	19.7
COc1cccc(C(=O)NNC2=C(C(=O)C(F)(F)F)CCC2)c1	–	113	–	–
CCCCCCCc1c(O)nc(SCCN(C)C)[nH]c1=O	272	–	–	–
O=C(c1cnn2c(C(F)(F)F)cc(-c3ccco3)nc12)N1CCc2ccccc2C1	–	82.9	–	–
CCc1nn2c(=O)cc(COC(=O)c3ccc(SC)cc3OC)nc2s1	–	–	–	–
COc1ccc(NC(=O)c2cc(-c3ccc(OC)c(OC)c3)nc3ccccc23)c(OC)c1	–	95	–	–
O=C(N=C1SC2CS(=O)(=O)CC2N1CCc1ccccc1)C1CC1 (stereo not drawn)	–	–	·	–
COc1ccc(Nc2ccccc2NC(=O)c2ccccc2Br)cc1	–	–	–	–
COc1cc2nc(Nc3ccc(C)c(C)c3)nc(N)c2cc1OC	–	–	–	105.4
O=C(Nc1nc2c(cc3c4c(cccc42)CC3)s1)c1ccccc1Cl	–	76	–	–
COc1ccc(-c2csc(N(CC3CCCO3)C(=O)c3ccc(C)cc3)n2)cc1 (stereo not drawn)	–	77	–	–
O=S(=O)(N[C@H](CO)c1ccccc1)c1ccc(Br)cc1F	–	–	–	–
